7 compounds from ChEMBL document CHEMBL1123867, “Anticonvulsant O-alkyl sulfamates. 2,3:4,5-Bis-O-(1-methylethylidene)-beta-D-fructopyranose sulfamate and related compounds” (1987) can be followed below.

Test [1] deals with Mus musculus. Kind of test: Anticonvulsant activity by using a standard maximal electroshock test (MES) in mice, by 100 mg/kg intraperitoneal administration of the compound; I =inactive. Format: functional, organism-based. More on the design: dose 100 mg/kg. A digest of the protocol: (§1)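 Supramaximal electroshock: 50-mA current (60 Hz, 0.20 s) via corneal electrodes induced hind-limb tonic extension; inhibition of this component scored as activity. Mice dosed ip and/or po in aqueous solution or suspension (ca. 0.1% Tween 80, distilled water). Tested at 30, 60, 120 and 240 min (sometimes 45 min); ten mice per time point.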

Test [2] concerns Mus musculus. Kind of test: Anticonvulsant activity by using a standard maximal electroshock test (MES) in mice, by intraperitoneal administration of the compound. Format: functional. The following applies: ip. In a few lines:
as §1
For orientation: In the maximal electroshock model the usual endpoint is tonic extension of the hind limbs.

Test [3] relates to Mus musculus. Briefly: Anticonvulsant activity following p.o. administration by standard maximal electroshock test in mice. Format: functional. To be noted: po. A digest of the protocol:
as §1

Test [4] relates to Mus musculus. Briefly: Percentage block of the hind-limb tonic-extensor seizure was determined after application of an electric shock to mice for 60 min followed by 200 mg/kg intraperitoneal dose. Format: functional. In a few lines: (§2)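 Mouse MES test: supramaximal seizure from a 50-mA current (60 Hz, 0.20-s) through corneal electrodes. […] Ten mice per time point. Compound given in aqueous solution or in suspension in ca. 0.1% Tween 80 and distilled water. Free food and water except during testing.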

Test [5] relates to Mus musculus. Kind of test: Percentage block of the hind-limb tonic-extensor seizure was determined after application of an electric shock to mice for 60 min followed by 400 mg/kg peroral dose. Format: functional. The following applies: route oral. In a few lines: as §2
Test [6] relates to Mus musculus. Briefly: Percentage block of the hind-limb tonic-extensor seizure was determined after application of an electric shock to mice for 120 min followed by 200 mg/kg intraperitoneal dose. Format: functional. A digest of the protocol: as §1
Test [7] deals with Mus musculus. Kind of test: Percentage block of the hind-limb tonic-extensor seizure was determined after application of an electric shock to mice for 120 min followed by 400 mg/kg peroral dose. Format: functional. To be noted: route oral. In a few lines: as §1
In test [8] the test system is Mus musculus. Kind of test: Percentage block of the hind-limb tonic-extensor seizure was determined after application of an electric shock to mice for 30 min followed by 200 mg/kg intraperitoneal dose. Type of test: functional. In a few lines: as §1
Test [9] concerns Mus musculus. Briefly: Percentage block of the hind-limb tonic-extensor seizure was determined after application of an electric shock to mice for 30 min followed by 400 mg/kg peroral dose. Type of test: functional. The following applies: route oral. A digest of the protocol:
as §1

Test [10] relates to Mus musculus. Kind of test: Percentage block of the hind-limb tonic-extensor seizure was determined after application of an electric shock to mice for 240 min followed by 200 mg/kg intraperitoneal dose. Type of test: functional. In a few lines:
as §1

Test [11] relates to Mus musculus. Briefly: Percentage block of the hind-limb tonic-extensor seizure was determined after application of an electric shock to mice for 240 min followed by 400 mg/kg peroral dose. To be noted: route oral. Format: functional. A digest of the protocol:
as §1

Test [12] concerns Mus musculus. Kind of test: Percentage block of the hind-limb tonic-extensor seizure was determined after application of an electric shock to mice for 60 min followed by 10 mg/kg intraperitoneal dose. Format: functional. In a few lines: as §1
Test [13] concerns Mus musculus. Kind of test: Percentage block of the hind-limb tonic-extensor seizure was determined after application of an electric shock to mice for 60 min followed by 15 mg/kg peroral dose. The following applies: route oral. Format: functional. In a few lines: as §2
The subject of test [14] is Mus musculus. Kind of test: Percentage block of the hind-limb tonic-extensor seizure was determined after application of an electric shock to mice for 120 min followed by 10 mg/kg intraperitoneal dose. Format: functional. A digest of the protocol:
as §1

Test [15] has as its system Mus musculus. Briefly: Percentage block of the hind-limb tonic-extensor seizure was determined after application of an electric shock to mice for 120 min followed by 15 mg/kg peroral dose. Format: functional. To be noted: route oral. In a few lines: as §1
The test system of test [16] is Mus musculus. Kind of test: Percentage block of the hind-limb tonic-extensor seizure was determined after application of an electric shock to mice for 30 min followed by 10 mg/kg intraperitoneal dose. Type of test: functional. A digest of the protocol:
as §1

Test [17] relates to Mus musculus. Kind of test: Percentage block of the hind-limb tonic-extensor seizure was determined after application of an electric shock to mice for 30 min followed by 15 mg/kg peroral dose. Type of test: functional. The following applies: route oral. In a few lines:
as §1

Test [18] concerns Mus musculus. Briefly: Percentage block of the hind-limb tonic-extensor seizure was determined after application of an electric shock to mice for 240 min followed by 10 mg/kg intraperitoneal dose. Format: functional. A digest of the protocol: as §1
Test [19] deals with Mus musculus. Kind of test: Percentage block of the hind-limb tonic-extensor seizure was determined after application of an electric shock to mice for 240 min followed by 15 mg/kg peroral dose. Format: functional. The following applies: route oral. In a few lines:
as §1

Test [20] relates to Mus musculus. Kind of test: Anticonvulsant activity by using a standard maximal electroshock test (MES) in mice, by 100 mg/kg intraperitoneal administration of the compound; i =inactive. Format: functional, organism-based. Set-up: dose 100 mg/kg. A digest of the protocol:
as §1

The test system of test [21] is Mus musculus. Briefly: Anticonvulsant activity by using a standard maximal electroshock test (MES) in mice, by 100 mg/kg intraperitoneal administration; i=inactive. Format: functional, organism-based. More on the design: dose 100 mg/kg. A digest of the protocol:
as §1

Test [22] deals with Mus musculus. Briefly: Anticonvulsant activity by using a standard maximal electroshock test (MES) in mice, by 200 mg/kg intraperitoneal administration of the compound; I=inactive, 0-10% block. Type of test: functional, organism-based. Set-up: dose 200 mg/kg. In a few lines: as §1
The subject of test [23] is Mus musculus. Kind of test: Anticonvulsant activity by using a standard maximal electroshock test (MES) in mice, by 400 mg/kg peroral administration of the compound; I=inactive, 0-10% block. Type of test: functional, organism-based. More on the design: dose 400 mg/kg. A digest of the protocol: as §1
Test [24] has as its system Mus musculus. Briefly: Anticonvulsant activity by using a standard maximal electroshock test (MES) in mice, by 100 mg/kg intraperitoneal administration; i= Inactive. More on the design: dose 100 mg/kg. Format: functional, organism-based. A digest of the protocol: as §1
For test [25], the system named is Mus musculus. Kind of test: Anticonvulsant activity by using a standard maximal electroshock test (MES) in mice, by 100 mg/kg intraperitoneal administration of the compound; I=inactive, 0-10% block. Format: functional, organism-based. Set-up: dose 100 mg/kg. In a few lines: as §1
The test system of test [26] is Mus musculus. Kind of test: Anticonvulsant activity by using a standard maximal electroshock test (MES) in mice, by 200 mg/kg peroral administration of the compound; I=inactive, 0-10% block. Type of test: functional, organism-based. More on the design: dose 200 mg/kg. A digest of the protocol: as §1
The subject of test [27] is Mus musculus. Kind of test: Percentage block of the hind-limb tonic-extensor seizure was determined after application of an electric shock to mice for 60 min followed by 100 mg/kg intraperitoneal dose. Format: functional. In a few lines: as §1
The test system of test [28] is Mus musculus. Briefly: Percentage block of the hind-limb tonic-extensor seizure was determined after application of an electric shock to mice for 120 min followed by 100 mg/kg intraperitoneal dose. Format: functional. In a few lines:
as §1

Test [29] has as its system Mus musculus. Briefly: Percentage block of the hind-limb tonic-extensor seizure was determined after application of an electric shock to mice for 120 min followed by 200 mg/kg peroral dose. Format: functional. To be noted: route oral. A digest of the protocol:
as §1

Test [30] concerns Mus musculus. Briefly: Percentage block of the hind-limb tonic-extensor seizure was determined after application of an electric shock to mice for 30 min followed by 100 mg/kg intraperitoneal dose. Format: functional. A digest of the protocol:
as §1

Test [31] concerns Mus musculus. Briefly: Percentage block of the hind-limb tonic-extensor seizure was determined after application of an electric shock to mice for 30 min followed by 200 mg/kg peroral dose. Format: functional. To be noted: route oral. In a few lines: as §1
In test [32] the test system is Mus musculus. Briefly: Percentage block of the hind-limb tonic-extensor seizure was determined after application of an electric shock to mice for 240 min followed by 100 mg/kg intraperitoneal dose. Type of test: functional. In a few lines: as §1
Test [33] relates to Mus musculus. Briefly: Percentage block of the hind-limb tonic-extensor seizure was determined after application of an electric shock to mice for 240 min followed by 200 mg/kg peroral dose. Type of test: functional. The following applies: route oral. A digest of the protocol: as §1
In test [34] the test system is Mus musculus. Kind of test: Percentage block of the hind-limb tonic-extensor seizure was determined after application of an electric shock to mice for followed by 200 mg/kg peroral dose. The following applies: route oral.

Active and inactive are the calls of the source. The rule behind the calls is not given here. Some results are limits rather than exact numbers.

As usually defined, the ED50 is the dose that gives a 50% effect, or the effect in half of the subjects.

Take `CC1(C)OC2C(OS(N)(=O)=O)C3(COC(C)(C)O3)OC[C@H]2O1` (some centres undefined): the ED50 result in test [1] is “inactive”.

Take `CC1(C)O[C@@H]2[C@H](O1)[C@H]1OC(C)(C)OC1O[C@@H]2COS(N)(=O)=O` (some centres undefined): the figures for the ED50 in [2] and in [3] were 175 mg/kg and more than 200 mg/kg, respectively. For the same compound, the Block was found to be 40% in test [4]; 80% in test [5]; 50% in test [6]; 90% in test [7]; 20% in [8]; 50% in test [9]. Besides, the Block in [10] was determined as 30%; in test [11], 80%.

Regarding `O=C1NC(=O)C(c2ccccc2)(c2ccccc2)N1` [PHENYTOIN], the median effective dose (ED50) in [2] and in test [3] was 10 mg/kg throughout. The Block in test [12] is recorded as 60%; in test [13], 80%; in [14], 80%; in test [15], 70%; in [16], 60%; in test [17], 50%. The Block was 70% in [18] and 30% in [19].

Consider `NS(=O)(=O)OCC1(O)OC[C@@H](O)[C@@H](O)C1O` (some centres undefined), for which, in test [20], the ED50 result is “inactive”.

As for `CC1(C)OC2C3OC(C)(C)O[C@]3(COC(=O)Nc3ccccc3)OC[C@H]2O1` (some centres undefined), the ED50 result in test [21], in [22] and in [23] was “inactive” in each case. Besides, the Block in [4], in test [5], in test [6], in test [7], in test [8] and in [9] was 0% each time. Further, the Block in test [10] and in test [11] was 0% in each case.

For the compound `CC1(C)OC2C3OC(C)(C)O[C@]3(CO)OC[C@H]2O1` (some centres undefined), the ED50 result in test [24], in test [22] and in [23] was “inactive” each time. Also, the Block in test [4], in [5], in [6], in test [7], in test [8] and in test [9] was 0% each time. Also, the Block in [10] and in test [11] was 0% in each case.

`CC1(C)C2CCC(COS(N)(=O)=O)C1C2` (centres undefined): the ED50 result in test [25] and in test [26] was “inactive” in each case. Moreover, the Block in [27] stood at 10%; in test [28], 0%; in [29] it was 10%; in test [30] it was 10%; in test [31], 10%; in test [32], 0%. Besides, the Block in [33] is listed as 0%; in test [34], 10%.
